Test results reported in ChEMBL document CHEMBL2163205 (J Med Chem, 2012).
Converted amounts (≈) assume the structure as drawn. The source made the active and inactive calls. The rule behind the calls is not given here.

Key:
[1] = Fraction unbound in dog serum; type: ADME, cell-free, Canis lupus familiaris
Summary of the method: (§1)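 Serum or plasma protein binding reported as percentage free. Each value is the mean of at least n = 2 experiments.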

[2] = system: Canis familiaris; assay: In-vivo inhibition of CatK in orally dosed Alderley Park Beagle dog assessed as reduction in CTX-1 level at 0.1 to 2 mg/kg, po qd by ELISA; type: functional, organism-based; conditions: Canis lupus familiaris
Summary of the method: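 Male Alderley Park Beagles (12−14 months, 14−17 kg) gavaged at 0.1, 0.3 or 2.0 mg/kg in 5% DMSO + 95% HPMC/Tween, 5 mL/kg, with dosing started at the same time of day. Jugular blood was clotted ≥1 h at room temperature and serum spun down. Serum CTX-1 was measured by CrossLaps ELISA; points are mean n = 2.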

[3] = biological target: Cathepsin B (Homo sapiens, UniProt P07858); assay: Inhibition of human recombinant CatB assessed as suppression of enzyme-mediated Z-Arg-Arg-AMC cleavage by QFRET assay
Summary of the method: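 Recombinant human Cat B at 0.5 nM final was preincubated with compound for 30 min at room temperature. Z-Arg-Arg-AMC (100 μM final) was added in potassium phosphate buffer, pH 6.4, incubated 1 h, then stopped with acetic acid. Fluorescence read at ex 360/em 425 nm with background correction; IC50 by nonlinear regression.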

[4] = Intrinsic clearance in rat liver microsomes assessed as metabolic turnover
[5] = Volume of distribution at steady state in Beagle dog at 1.0 mg/kg, po and 1.0 mg/kg, iv administered as single dose; type: ADME, organism-based, Canis lupus familiaris; conditions: in vivo, read-out: Vdss
Summary of the method: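 Beagle dogs, fasted. Given single iv dose of 1.0 mg/kg as a solution in 10% DMSO/90% Sorensons and single po dose of 1.0 mg/kg as a suspension in 5% DMSO/95% HPMC/TWEEN. At least two experiments, each with two animals.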

[6] = in vivo; conditions: Alderley Park Han Wistar, rat, plasma, iv, 2 mg/kg
[7] = Lipophilicity, log D of the compound at pH 7.4; conditions: buffer
[8] = biological target: Cathepsin S (Homo sapiens, UniProt P25774); assay: Inhibition of human recombinant CatS assessed as suppression of enzyme-mediated Z-Val-Val-Arg-AMC cleavage by QFRET assay
Sequence of Cathepsin S (P25774 whole entry): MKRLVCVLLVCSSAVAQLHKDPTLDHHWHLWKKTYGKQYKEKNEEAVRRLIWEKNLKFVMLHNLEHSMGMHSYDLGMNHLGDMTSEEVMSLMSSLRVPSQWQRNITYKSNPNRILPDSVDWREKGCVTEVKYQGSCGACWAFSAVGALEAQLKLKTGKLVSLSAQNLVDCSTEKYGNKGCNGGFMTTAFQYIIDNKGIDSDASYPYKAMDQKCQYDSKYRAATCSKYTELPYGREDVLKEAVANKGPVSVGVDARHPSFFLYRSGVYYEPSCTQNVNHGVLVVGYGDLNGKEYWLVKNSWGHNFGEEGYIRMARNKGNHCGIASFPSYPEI
Summary of the method: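 Recombinant human Cat S at 0.5 nM final was preincubated with compound for 30 min at room temperature. Z-Val-Val-Arg-AMC (100 μM final) was added in potassium phosphate buffer, pH 6.4, incubated 1 h, then stopped with acetic acid. AMC fluorescence read at ex 360/em 425 nm; IC50 by nonlinear regression.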

[9] = Intrinsic clearance in human liver microsomes assessed as metabolic turnover
[10] = Volume of distribution at steady state in Alderley Park Han Wistar rat at 2.0 mg/kg, po and 2.0 mg/kg, iv administered as single dose; type: ADME, organism-based; conditions: in vivo, read-out: Vdss
Summary of the method: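 Male Alderley Park Han Wistar rats, fed. Given single iv dose of 2.0 mg/kg as a solution in 40% DMA/water and single po dose of 2.0 mg/kg as a suspension in 5% DMSO/95% HPMC/TWEEN. At least two experiments, each with two animals.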

[11] = Oral bioavailability in Alderley Park Han Wistar rat at 2.0 mg/kg administered as single dose; type: ADME, organism-based; conditions: in vivo
Summary of the method: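 Fed male Alderley Park Han Wistar rats dosed po at 2.0 mg/kg as a suspension in 5% DMSO/95% HPMC/TWEEN; iv reference dose 2.0 mg/kg in 40% DMA/water. Single doses, at least two experiments of two animals each.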

[12] = biological target: Procathepsin L (Homo sapiens, UniProt P07711); assay: Inhibition of human recombinant CatL assessed as suppression of enzyme-mediated Z-Phe-Arg-AMC cleavage by QFRET assay
Sequence of Procathepsin L (P07711 whole entry): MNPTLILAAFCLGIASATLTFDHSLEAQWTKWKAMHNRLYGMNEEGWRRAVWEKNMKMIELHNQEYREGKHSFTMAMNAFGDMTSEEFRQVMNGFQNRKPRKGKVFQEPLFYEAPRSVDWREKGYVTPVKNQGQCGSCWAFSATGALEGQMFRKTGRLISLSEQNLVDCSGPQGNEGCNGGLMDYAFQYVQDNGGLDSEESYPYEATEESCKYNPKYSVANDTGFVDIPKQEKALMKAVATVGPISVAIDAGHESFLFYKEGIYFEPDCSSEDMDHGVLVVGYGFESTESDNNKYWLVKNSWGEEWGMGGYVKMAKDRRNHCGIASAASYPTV
Summary of the method: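 Recombinant human Cat L at 0.1 nM final was preincubated with compound for 30 min, then Z-Phe-Arg-AMC (10 μM final) was added. QFRET cleavage was run 1 h at room temperature and stopped with acetic acid. Fluorescence read at ex 360/em 425 nm; IC50 by variable-slope nonlinear regression.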

[13] = Half life in Alderley Park Han Wistar rat at 2.0 mg/kg, iv administered as single dose; conditions: in vivo
[14] = Intrinsic clearance in dog hepatocytes assessed as metabolic turnover measured per 10^6 cells
[15] = Intrinsic clearance in human hepatocytes assessed as metabolic turnover measured per 10^6 cells
[16] = Oral bioavailability in Beagle dog at 1.0 mg/kg administered as single dose; conditions: in vivo
[17] = Fraction unbound in rat serum; type: ADME, cell-free; summary of the method: as §1
[18] = Half life in Beagle dog at 1.0 mg/kg, iv administered as single dose; conditions: in vivo
[19] = in vivo; conditions: Beagle, dog, plasma, iv, 1 mg/kg
[20] = biological target: T1, Cathepsin K (Canis lupus familiaris, UniProt Q3ZKN1); assay: Inhibition of dog recombinant CatK assessed as suppression of enzyme-mediated Z-Phe-Arg-AMC cleavage by QFRET assay
T1 sequence (Q3ZKN1 whole entry): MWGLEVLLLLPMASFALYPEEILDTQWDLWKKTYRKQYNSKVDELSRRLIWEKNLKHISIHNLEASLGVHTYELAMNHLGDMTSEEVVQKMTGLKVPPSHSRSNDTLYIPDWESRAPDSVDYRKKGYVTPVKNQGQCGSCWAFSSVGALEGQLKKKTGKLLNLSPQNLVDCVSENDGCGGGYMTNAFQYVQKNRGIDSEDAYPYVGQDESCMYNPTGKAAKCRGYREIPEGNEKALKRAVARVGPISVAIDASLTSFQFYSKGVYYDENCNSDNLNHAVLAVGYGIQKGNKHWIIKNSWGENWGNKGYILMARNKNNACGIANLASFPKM
Summary of the method: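 Recombinant dog Cat K at 0.5 nM final was preincubated with compound for 30 min at room temperature. Z-Phe-Arg-AMC (15 μM final) was added in sodium acetate buffer, pH 5.5, and incubated 1 h at room temperature in the dark, then stopped with 7.5% acetic acid. Fluorescence read at ex 360/em 425 nm; IC50 by nonlinear regression.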

[21] = Fraction unbound in human serum; type: ADME, cell-free; summary of the method: as §1
[22] = biological target: T2, Cathepsin K (Homo sapiens, UniProt P43235); assay: Inhibition of human recombinant CatK assessed as suppression of enzyme-mediated Z-Phe-Arg-AMC cleavage incubated for 1 hrs by QFRET assay
T2 sequence (P43235 whole entry): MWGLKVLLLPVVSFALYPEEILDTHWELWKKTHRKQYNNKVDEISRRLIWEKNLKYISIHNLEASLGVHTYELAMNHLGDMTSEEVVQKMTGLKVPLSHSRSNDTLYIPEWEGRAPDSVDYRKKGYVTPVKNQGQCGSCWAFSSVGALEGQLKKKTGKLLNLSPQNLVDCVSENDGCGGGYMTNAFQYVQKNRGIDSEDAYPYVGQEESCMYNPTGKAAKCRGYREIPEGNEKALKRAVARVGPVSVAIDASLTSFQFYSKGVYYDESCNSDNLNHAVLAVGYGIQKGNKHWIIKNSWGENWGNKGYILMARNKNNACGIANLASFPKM

[23] = Fraction unbound at serum; type: ADME, cell-free; summary of the method: as §1
[24] = Aqueous solubility of the compound at pH 7.4; conditions: buffer
[25] = Intrinsic clearance in rat hepatocytes assessed as metabolic turnover measured per 10^6 cells; type: ADME, cell-based, Hepatocyte
Summary of the method: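 Intrinsic clearance from in vitro hepatocyte incubation, expressed in μL/min/10⁶ cells. Each value is the mean of at least n = 2 experiments.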

[26] = organism: Homo sapiens; assay: Selectivity ratio of IC50 for human recombinant CatS to IC50 for human recombinant CatK
Summary of the method: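 Quenched-FRET cleavage assays with in-house recombinant human enzymes at 0.5 nM final. Cat K used 50 μM Z-Phe-Arg-AMC at pH 5.5 (acetate/EDTA). Cat S used 100 μM Z-Val-Val-Arg-AMC at pH 6.4 (potassium phosphate). Compounds were preincubated 30 min at RT, then reacted 1 h, stopped with acetic acid and read at ex 360/em 425 nm. Twelve concentrations; IC50s from variable-slope nonlinear regression; ratio Cat S/Cat K.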

| SMILES | fraction unbound [1] | IC50 [3] [nM] | microsomal CLint [4] [µL/min/mg] | Vd [5] [L/kg] | clearance [6] [mL/min/kg] | logD [7] | IC50 [8] [nM] | microsomal CLint [9] [µL/min/mg] | Vd [10] [L/kg] | bioavailability [11] [%] | IC50 [12] | half-life [13] [h] | hepatocyte CLint [14] [µL/min/1e6 cells] | hepatocyte CLint [15] [µL/min/1e6 cells] | bioavailability [16] [%] | fraction unbound [17] | half-life [18] [h] | fraction unbound [21] | IC50 [22] [nM] | solubility [24] [µM] | further results |
| --- | --- | --- | --- | --- | --- | --- | --- | --- | --- | --- | --- | --- | --- | --- | --- | --- | --- | --- | --- | --- | --- |
| COc1cccc2c3c([nH]c12)CCN(C(=O)[C@@H]1CCCC[C@H]1C(=O)NC1(C#N)CC1)C3 | 0.22 | > 2900 | 67 | 1.7 | 53 | 2.7 | > 4000 | 16 | 2.3 | 28 | Not Active | 1 | 2.5 | 5.3 | 65 | 0.17 | 1.5 | 0.17 | < 1 | – | inhibition [2]: Active; clearance [19]: 10 mL/min/kg; IC50 [20]: 0.8 nM |
| N#CC1(NC(=O)[C@@H]2CCCC[C@H]2C(=O)N2CCc3oc4ccccc4c3C2)CC1 | – | – | > 350 | – | – | 3 | – | – | – | 0 | – | – | – | – | – | – | – | – | 25 | 580 (≈ 227 µg/mL) | fraction unbound [23]: 0.12 |
| N#CC1(NC(=O)[C@@H]2CCCC[C@H]2C(=O)N2CCc3[nH]c4ncccc4c3C2)CC1 | 0.38 | > 2900 | – | 0.9 | – | 2.1 | > 4000 | – | 1.6 | 12 | Not Active | – | – | – | 59 | 0.42 | – | 0.33 | 1 | 1500 (≈ 587 µg/mL) | – |
| N#CC1(NC(=O)[C@@H]2CCCC[C@H]2C(=O)N2CCc3[nH]c4ccc(F)cc4c3C2)CC1 | 0.13 | 3520 | > 250 | 1.2 | 63 | 3 | > 4000 | 41 | 2.3 | 3.8 | – | 0.6 | 6.7 | < 2.5 | 82 | 0.16 | 1.8 | 0.14 | < 1 | 580 (≈ 237 µg/mL) | IC50 ([12]; read-out: IC50): > 40000 nM; clearance [19]: 10 mL/min/kg; hepatocyte CLint [25]: 126 µL/min/1e6 cells |
| CN(C)C(=O)[C@@H]1CCCC[C@H]1C(=O)NCC#N | – | 9820 | < 2 | – | – | < 0.5 | 3700 | 5.1 | – | – | – | – | – | – | – | – | – | – | 257 | > 4600 | Ratio IC50 [26]: 14; IC50 ([12]; read-out: IC50): > 40000 nM |
| N#CC1(NC(=O)[C@@H]2CCCC[C@H]2C(=O)N2CCc3[nH]c4ccccc4c3C2)CC1 | – | > 2900 | 143 | – | – | 2.7 | > 4000 | 26 | – | 8.2 | Not Active | – | – | – | – | – | – | – | 1 | 910 (≈ 355 µg/mL) | fraction unbound [23]: 0.23 |
